Source: ChEMBL document CHEMBL3872202, “Synthesis and biofilm formation reduction of pyrazole-4-carboxamide derivatives in some Staphylococcus aureus strains” (Eur J Med Chem, 2016)

Legend:
[1] = system: Staphylococcus aureus; assay: Antibiofilm activity against Staphylococcus aureus ATCC 6538 after 24 hrs by crystal-violet stain based assay; format: functional; details: ATCC 6538, 24 h
How it was run: (§1)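 Biofilm prevention: diluted bacterial suspension (OD about 0.040 at 570 nm) with sub-MIC concentrations from 300 to 0.3 added at time zero, 37 °C for 24 h in 24-well polystyrene plates. Wells washed three times with PBS, stained with 0.1% crystal violet for 30 min, and the stain redissolved in ethanol. OD read at 600 nm. Percent inhibition taken against untreated control wells. Triplicate, repeated at least twice.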

[2] = system: Staphylococcus aureus; assay: Antibiofilm activity against Staphylococcus aureus ATCC 25923 after 24 hrs by crystal-violet stain based assay; format: functional; details: ATCC 25923, 24 h; how it was run: as §1
[3] = system: Staphylococcus aureus; assay: Inhibition of Staphylococcus aureus ATCC 29213 planktonic growth at 250 uM after 24 hrs by microbroth dilution method
[4] = system: Staphylococcus aureus; assay: Inhibition of Staphylococcus aureus ATCC 25923 planktonic growth at 250 uM after 24 hrs by microbroth dilution method
[5] = system: Staphylococcus aureus; assay: Antibiofilm activity against Staphylococcus aureus ATCC 29213 after 24 hrs by crystal-violet stain based assay; format: functional; details: ATCC 29213, 24 h; how it was run: as §1
[6] = system: Staphylococcus aureus; assay: Inhibition of Staphylococcus aureus ATCC 6538 planktonic growth at 250 uM after 24 hrs by microbroth dilution method
[7] = Toxicity in Galleria mellonella assessed as effect on time to pupation at 1 mg/kg administered as single dose measured every 24 hrs for 72 hrs; format: organism-based; details: in vivo
How it was run: (§2)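 Uninfected larvae given a single 1 mg/kg injection in PBS with 3% DMSO, alongside untreated and vehicle-only groups, three replicates of four larvae each. Larvae kept in starvation and monitored for weight loss and time to pupation/chrysalis formation as sub-lethal endpoints. Groups compared statistically.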

[8] = Toxicity in Galleria mellonella assessed as effect on larval survival at 1 mg/kg administered as single dose measured every 24 hrs for 72 hrs; format: organism-based; details: in vivo
How it was run: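 Larvae held at 37 °C and given a single 1 mg/kg injection in PBS with 3% DMSO. Controls were untreated larvae and vehicle-injected larvae. Three replicates of four larvae per group. Survival checked at 24, 48 and 72 h after injection. Results given as mean with SD and compared by post hoc Tukey test (P < 0.05).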

[9] = Toxicity in Galleria mellonella assessed as effect on larval weight at 1 mg/kg administered as single dose measured every 24 hrs for 72 hrs; format: organism-based; details: in vivo; how it was run: as §2
[10] = system: Staphylococcus aureus; assay: Antivirulence activity against Staphylococcus aureus ATCC 29213 infected in Galleria mellonella larvae assessed as increase in larvae survival at 1 mg/kg administered as single dose pretreated for 1 hr followed by bacterial infection measured every 24 hrs for 72 hrs relative to control; format: functional
How it was run: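 Galleria mellonella larvae given a single 1 mg/kg injection in PBS with 3% DMSO 1 h before inoculation with live S. aureus ATCC 29213, injected into alternate prolegs. Controls: untouched larvae, uninfected vehicle-injected larvae, uninfected compound-treated larvae, and vehicle-pretreated infected larvae. Larvae held at 37 °C, survival checked at 24, 48 and 72 h. Three replicates of four larvae per group, Tukey post hoc test.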

[11] = system: Staphylococcus aureus; assay: Antibiofilm activity against Staphylococcus aureus ATCC 25923 after 24 hrs by safranin staining based assay; format: functional; details: ATCC 25923, 24 h
[12] = system: Staphylococcus aureus; assay: Antibiofilm activity against Staphylococcus aureus ATCC 6538 after 24 hrs by safranin staining based assay; format: functional; details: ATCC 6538, 24 h
[13] = system: Staphylococcus aureus; assay: Antibiofilm activity against Staphylococcus aureus ATCC 29213 after 24 hrs by safranin staining based assay; format: functional; details: ATCC 29213, 24 h

SMILES	IC50 [1] [µM]	IC50 [2] [µM]	growth inhibition (GI) [3]	growth inhibition (GI) [4]	IC50 [5] [µM]	growth inhibition (GI) [6]	Activity [7]	Activity [8]	Activity [9]	fold change (FC) [10]	IC50 [11] [µM]	IC50 [12] [µM]	IC50 [13] [µM]
CCOC(=O)c1cnn(-c2ccccn2)c1N	91	102	Non-Toxic	Non-Toxic	31	Non-Toxic							
CCOC(=O)c1cnn(-c2ccccc2)c1N	95	222	Non-Toxic	Non-Toxic	34	Non-Toxic							
Cc1c(C(=O)Nc2ccccc2)cnn1-c1ccccc1	77	112	Non-Toxic	Non-Toxic	309	Non-Toxic							
Cc1c(C(=O)Nc2ccccc2)cnn1-c1cccc([N+](=O)[O-])c1	90	64	Non-Toxic	Non-Toxic	46	Non-Toxic							
CC(=O)/C(=C\NNc1cc(Cl)ccc1Cl)C(=O)Nc1ccccc1	32	2.3	Non-Toxic	Non-Toxic	2.5	Non-Toxic	Non-Toxic	Non-Toxic	Non-Toxic	1.6			
Cc1cc(C(=O)Nc2ccccc2)n(-c2ccccc2)n1	54	74	Non-Toxic	Non-Toxic	123	Non-Toxic							
CCOC(=O)c1c(C)n[nH]c1N	82	378	Non-Toxic	Non-Toxic	62	Non-Toxic							
Cc1c(C(=O)Nc2ccccc2)cnn1-c1cc(Cl)ccc1Cl		92	Non-Toxic	Non-Toxic	52	Non-Toxic							
Cc1c(C(=O)Nc2ccccc2)cnn1-c1cccc(Cl)c1	103	161	Non-Toxic	Non-Toxic	169	Non-Toxic							
CCOC(=O)/C(=N/Nc1cccc(C)c1)C(=O)c1cc(C)nn1CC											10	43	1.7
Cc1c(C(=O)Nc2ccccc2)cnn1-c1cc(F)ccc1F	81	61	Non-Toxic	Non-Toxic	89	Non-Toxic							
CCn1nc(C)cc1C(=O)/C(=N\Nc1cccc(Cl)c1)C(=O)O											20	11	16
CCOC(=O)c1cnn(-c2ccc(S(N)(=O)=O)cc2)c1N	142	77	Non-Toxic	Non-Toxic	28	Non-Toxic							
Cc1c(C(=O)Nc2ccccc2)cnn1-c1ccc([N+](=O)[O-])cc1	55	434	Non-Toxic	Non-Toxic	127	Non-Toxic							
Cc1c(C(=O)Nc2ccccc2)cnn1-c1ccc(Cl)cc1	30	552	Non-Toxic	Non-Toxic	38	Non-Toxic							
Cc1cc(C(=O)Nc2ccccc2)nn1-c1ccccc1	64	76	Non-Toxic	Non-Toxic	54	Non-Toxic							
CCOC(=O)/C(=N/Nc1ccccc1F)C(=O)c1cc(C)nn1CC											42	0.9	13
Cc1c(C(=O)Nc2ccccc2)cnn1-c1ccc(C(F)(F)F)cc1		64	Non-Toxic	Non-Toxic	46	Non-Toxic							
CCOC(=O)c1cnn(C)c1N		159	Non-Toxic	Non-Toxic	152	Non-Toxic							
CCOC(=O)c1cn[nH]c1N	85	213	Non-Toxic	Non-Toxic	83	Non-Toxic							
